Laboratory results: ChEMBL document CHEMBL1138290 (J Med Chem, 2007)
Each block holds one molecule with its values, some of them ahead of it.

Legend:
K562 = test: Antiproliferative activity against human K562 cells after 48 hrs; assay type: functional, cell-based; conditions: K562, 48 h
How it was run: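 Growth of K562 cells measured by counting cells with a hemocytometer after 48 h (2 days) of drug treatment. IC50 is the mean of at least three independent determinations.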

Tubulin = Tubulin (Sus scrofa, UniProt P02554+P02550); test: Inhibition of porcine brain tubulin polymerization
[1] = Cytotoxicity against human KB/HeLa cells after 48 hrs by XTT assay; assay type: functional, cell-based
How it was run: (§1)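 XTT proliferation assay with 48 h incubation with test compound. Each experiment run at least in duplicate (n = 2). IC50 calculated by nonlinear regression of dose-response curves.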

RKO = test: Cytotoxicity against human RKO cells with ectopic-inducible expression of p27kip1 after 48 hrs by XTT assay; assay type: functional, cell-based; how it was run: as §1
[2] = Antiproliferative activity against rat multidrug-resistant L12 cells after 48 hrs by XTT assay; assay type: functional, cell-based; conditions: L1.2, 48 h; how it was run: as §1
L1210 = test: Antiproliferative activity against mouse vincristine-resistant L1210 cells after 48 hrs by XTT assay; assay type: functional, cell-based; conditions: L1210, 48 h; how it was run: as §1
P388 = test: Antiproliferative activity against mouse adriamycin-resistant P388 cells after 48 hrs by XTT assay; assay type: functional, cell-based; conditions: P388, 48 h; how it was run: as §1
[3] = Cell cycle arrest in KB/HeLa cells assessed as accumulation at G2/M phase after 24 hrs by flow cytometric analysis; assay type: functional, cell-based; conditions: Homo sapiens
How it was run: (§2)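 Subconfluent KB/HeLa cells exposed to a range of compound concentrations for 24 h. Cell cycle phase distribution determined by flow cytometry. Experiments run at least in duplicate (n = 2).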

[4] = Cell cycle arrest in KB/HeLa cells assessed as accumulation at S phase at 3.16 nM after 24 hrs by flow cytometric analysis; assay type: functional, cell-based; conditions: Homo sapiens; how it was run: as §2
[5] = Cell cycle arrest in KB/HeLa cells assessed as accumulation at S phase at 1 nM after 24 hrs by flow cytometric analysis; assay type: functional, cell-based; conditions: Homo sapiens; how it was run: as §2
[6] = Cell cycle arrest in KB/HeLa cells assessed as accumulation at S phase at 10 nM after 24 hrs by flow cytometric analysis; assay type: functional, cell-based; conditions: Homo sapiens; how it was run: as §2
[7] = Cell cycle arrest in KB/HeLa cells assessed as accumulation at S phase at 31.6 nM after 24 hrs by flow cytometric analysis; assay type: functional, cell-based; conditions: Homo sapiens; how it was run: as §2
[8] = Cell cycle arrest in KB/HeLa cells assessed as accumulation at S phase at 100 nM after 24 hrs by flow cytometric analysis; assay type: functional, cell-based; conditions: Homo sapiens; how it was run: as §2
[9] = Cell cycle arrest in KB/HeLa cells assessed as accumulation at S phase at 316 nM after 24 hrs by flow cytometric analysis; assay type: functional, cell-based; conditions: Homo sapiens; how it was run: as §2
[10] = Cell cycle arrest in KB/HeLa cells assessed as accumulation at G2M phase at 1 nM after 24 hrs by flow cytometric analysis; assay type: functional, cell-based; conditions: Homo sapiens; how it was run: as §2
[11] = Cell cycle arrest in KB/HeLa cells assessed as accumulation at G2M phase at 3.16 nM after 24 hrs by flow cytometric analysis; assay type: functional, cell-based; conditions: Homo sapiens
[12] = Cell cycle arrest in KB/HeLa cells assessed as accumulation at G2M phase at 10 nM after 24 hrs by flow cytometric analysis; assay type: functional, cell-based; conditions: Homo sapiens; how it was run: as §2
[13] = Cell cycle arrest in KB/HeLa cells assessed as accumulation at G2M phase at 31.6 nM after 24 hrs by flow cytometric analysis; assay type: functional, cell-based; conditions: Homo sapiens; how it was run: as §2
[14] = Cell cycle arrest in KB/HeLa cells assessed as accumulation at G2M phase at 100 nM after 24 hrs by flow cytometric analysis; assay type: functional, cell-based; conditions: Homo sapiens; how it was run: as §2
[15] = Cell cycle arrest in KB/HeLa cells assessed as accumulation at G2M phase at 316 nM after 24 hrs by flow cytometric analysis; assay type: functional, cell-based; conditions: Homo sapiens; how it was run: as §2
[16] = Cell cycle arrest in KB/HeLa cells assessed as accumulation at G1 phase at 1 nM after 24 hrs by flow cytometric analysis; assay type: functional, cell-based; conditions: Homo sapiens; how it was run: as §2
[17] = Cell cycle arrest in KB/HeLa cells assessed as accumulation at G1 phase at 3.16 nM after 24 hrs by flow cytometric analysis; assay type: functional, cell-based; conditions: Homo sapiens; how it was run: as §2
[18] = Cell cycle arrest in KB/HeLa cells assessed as accumulation at G1 phase at 10 nM after 24 hrs by flow cytometric analysis; assay type: functional, cell-based; conditions: Homo sapiens; how it was run: as §2
[19] = Cell cycle arrest in KB/HeLa cells assessed as accumulation at G1 phase at 31.6 nM after 24 hrs by flow cytometric analysis; assay type: functional, cell-based; conditions: Homo sapiens; how it was run: as §2
[20] = Cell cycle arrest in KB/HeLa cells assessed as accumulation at G1 phase at 100 nM after 24 hrs by flow cytometric analysis; assay type: functional, cell-based; conditions: Homo sapiens; how it was run: as §2
[21] = Cell cycle arrest in KB/HeLa cells assessed as accumulation at G1 phase at 316 nM after 24 hrs by flow cytometric analysis; assay type: functional, cell-based; conditions: Homo sapiens; how it was run: as §2

- IC50 (K562): 530 nM
- IC50 (Tubulin): 740 nM
SMILES: Cc1cccc(S(=O)(=O)Oc2c3ccccc3cc3sccc23)c1

- IC50 (L1210): > 5000 nM
- IC50 (P388): > 5000 nM
- EC50 [3]: 49 nM
SMILES: CC(=O)O[C@H]1C(=O)[C@@]2(C)[C@H]([C@H](OC(=O)c3ccccc3)[C@]3(O)C[C@H](OC(=O)[C@H](O)[C@@H](NC(=O)c4ccccc4)c4ccccc4)C(C)=C1C3(C)C)[C@]1(OC(C)=O)CO[C@@H]1C[C@@H]2O [PACLITAXEL]
- IC50 [1]: 10 nM
- IC50 (RKO): > 3000 nM
- IC50 [2]: 400 nM
- Activity [4]: 27%
- Activity [5]: 26.7%
- Activity [6]: 26.6%
- Activity [7]: 49.9%
- Activity [8]: 11%
- Activity [9]: 8.9%
- Activity [10]: 10.1%
- Activity [11]: 9.4%
- Activity [12]: 8.5%
- Activity [13]: 19%
- Activity [14]: 87.8%
- Activity [15]: 90.8%
- Activity [16]: 63.2%
- Activity [17]: 63.6%
- Activity [18]: 64.8%
- Activity [19]: 31.1%
- Activity [20]: 1.2%
- Activity [21]: 0.3%

- IC50 (K562): 1400 nM
SMILES: COc1cc([N+](=O)[O-])ccc1S(=O)(=O)Oc1c2ccccc2cc2sccc12

- IC50 (K562): 350 nM
SMILES: COc1ccc(S(=O)(=O)Oc2c3ccccc3c(Cl)c3ccccc23)cc1

- IC50 (K562): 400 nM
SMILES: O=S(=O)(Oc1c2ccccc2cc2sccc12)c1ccc(NO)cc1

- IC50 (K562): 280 nM
SMILES: COc1cc(N)ccc1S(=O)(=O)Oc1c2ccccc2cc2sccc12
